The source made the active and inactive calls. No cut-off for these calls is given here.
Assays:
[1] = target: Replicase polyprotein 1ab (Severe acute respiratory syndrome coronavirus 2, UniProt P0DTD1); assay: Inhibition of N-terminal 6His/SUMO-tagged SARS-CoV-2 NSP14 expressed in Escherichia coli Rosetta 2 (DE3) PlysS cells using 5'GpppACCCCCCCCC-Biotin 3' and 3H-SAM as substrates incubated for 30 mins by TopCount scintillation proximity assay
[2] = target: Replicase polyprotein 1ab (Severe acute respiratory syndrome coronavirus 2) (UniProt P0DTD1); assay: Irreversible covalent inhibition of N-terminal 6His/SUMO-tagged SARS-CoV-2 NSP14 expressed in Escherichia coli Rosetta 2 (DE3) PlysS cells using 5'GpppACCCCCCCCC-Biotin 3' and 3H-SAM as substrates assessed as adduct formation at 50 uM measured upto 18 hrs by mass spectrometric analysis
Method in brief: (§1)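 1 μM enzyme held alone or with 50 or 500 μM compound at room temperature. Sampled at 0, 2, 4, 8 and 18 h by QTof MS in 0.05% formic acid; intact mass deconvoluted from 700–1400 m/z.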

[3] = target: Replicase polyprotein 1ab (Severe acute respiratory syndrome coronavirus 2) (UniProt P0DTD1); assay: Inhibition of N-terminal 6His/SUMO-tagged SARS-CoV-2 NSP14 expressed in Escherichia coli Rosetta 2 (DE3) PlysS cells using 5'GpppACCCCCCCCC-Biotin 3' and 3H-SAM as substrates at 100 uM incubated for 30 mins by TopCount scintillation proximity assay relative to control
[4] = target: Replicase polyprotein 1ab (Severe acute respiratory syndrome coronavirus 2) (UniProt P0DTD1); assay: Irreversible covalent inhibition of N-terminal 6His/SUMO-tagged SARS-CoV-2 NSP14 expressed in Escherichia coli Rosetta 2 (DE3) PlysS cells using 5'GpppACCCCCCCCC-Biotin 3' and 3H-SAM as substrates assessed as adduct formation at 500 uM measured upto 18 hrs by mass spectrometric analysis; method in brief: as §1

C=CC(=O)NCC(=O)C(=O)N1CCC(C2C(=O)Nc3cc(Cl)ccc32)CC1 (stereo not given)
IC50 [1]: 7 µM | inhibition [2]: Active

C=CC(=O)NCCC(=O)N1CCC(C2C(=O)Nc3cc(Cl)ccc32)CC1 (stereo not given)
IC50 [1]: 32 µM | inhibition [3]: > 50% | inhibition [4]: Active

Reference: ChEMBL document CHEMBL5338825, “Structure-Based Discovery of Inhibitors of the SARS-CoV-2 Nsp14 N7-Methyltransferase” (J Med Chem, 2023)
